The record followed here is ChEMBL document CHEMBL3259663, “3-Amido-3-aryl-piperidines: A Novel Class of Potent, Selective, and Orally Active GlyT1 Inhibitors” (ACS Med Chem Lett, 2014).

A short description of data set [1]: Permeability of the compound by PAMPA. The class given is physicochemical. Particulars: read-out: permeability.
Data set [2] concerns the target Cytochrome P450 2D6 (Homo sapiens, UniProt P10635). As to the kind of experiment: Inhibition of CYP2D6 (unknown origin). In kind it is ADME.
The target of data set [3] is Cytochrome P450 2C9 (Homo sapiens, UniProt P11712). As to the kind of experiment: Inhibition of CYP2C9 (unknown origin). The class given is ADME.
Data set [4] can be described thus: Dissociation constant, pKa of the compound by capillary electrophoresis. In kind it is physicochemical. In short, it runs like this: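 pKa determined by capillary electrophoresis.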
The subject of data set [5] is Mus musculus. Briefly: Inhibition of L687414-induced hyperlocomotion in po dosed mouse assessed horizontal activity at 8 ng/ml plasma concentration. In kind it is functional, organism-based.
Data set [6] relates to Brain. As to the kind of experiment: Effect on brain glycine level in rat striatum at 10 mg/kg, po. The class given is functional. The method in brief: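 Rat striatal microdialysis after a 10 mg/kg oral dose. Extracellular glycine measured as fold over basal levels, with sampling stopped at 3 h. Plasma and brain exposures determined at 3 h post-dose. n = 6.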
Data set [7] addresses T1, Sodium- and chloride-dependent glycine transporter 2 (Homo sapiens, UniProt Q9Y345).
T1 sequence (Q9Y345 whole entry): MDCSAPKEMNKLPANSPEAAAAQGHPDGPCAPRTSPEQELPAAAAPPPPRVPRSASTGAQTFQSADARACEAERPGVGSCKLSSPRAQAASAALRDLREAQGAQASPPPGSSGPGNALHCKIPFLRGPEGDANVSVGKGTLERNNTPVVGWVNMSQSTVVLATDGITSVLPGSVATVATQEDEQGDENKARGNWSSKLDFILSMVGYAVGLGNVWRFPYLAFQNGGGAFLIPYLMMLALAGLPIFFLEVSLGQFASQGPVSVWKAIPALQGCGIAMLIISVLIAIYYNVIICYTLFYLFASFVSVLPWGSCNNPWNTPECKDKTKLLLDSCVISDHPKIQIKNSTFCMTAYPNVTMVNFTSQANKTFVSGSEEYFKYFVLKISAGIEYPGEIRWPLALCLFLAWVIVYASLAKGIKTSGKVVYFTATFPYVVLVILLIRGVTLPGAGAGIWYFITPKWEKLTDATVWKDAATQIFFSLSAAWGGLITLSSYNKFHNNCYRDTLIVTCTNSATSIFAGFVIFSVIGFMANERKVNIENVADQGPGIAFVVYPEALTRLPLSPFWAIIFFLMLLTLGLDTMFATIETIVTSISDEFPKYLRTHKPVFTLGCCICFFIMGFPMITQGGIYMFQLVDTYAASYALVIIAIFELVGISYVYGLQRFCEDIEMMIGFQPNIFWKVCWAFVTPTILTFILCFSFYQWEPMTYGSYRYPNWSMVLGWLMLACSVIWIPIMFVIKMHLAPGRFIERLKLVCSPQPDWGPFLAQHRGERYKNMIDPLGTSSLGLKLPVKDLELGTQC
Briefly: Inhibition of human GlyT2 expressed in cells assessed as [3H]glycine uptake. The class given is cell-based.

SMILES strings stand for the structures. The source made the active and inactive calls. The calls are words filed in the database; no cut-off is given here.

Cytochrome P450 2C9, sequence (P11712 whole entry): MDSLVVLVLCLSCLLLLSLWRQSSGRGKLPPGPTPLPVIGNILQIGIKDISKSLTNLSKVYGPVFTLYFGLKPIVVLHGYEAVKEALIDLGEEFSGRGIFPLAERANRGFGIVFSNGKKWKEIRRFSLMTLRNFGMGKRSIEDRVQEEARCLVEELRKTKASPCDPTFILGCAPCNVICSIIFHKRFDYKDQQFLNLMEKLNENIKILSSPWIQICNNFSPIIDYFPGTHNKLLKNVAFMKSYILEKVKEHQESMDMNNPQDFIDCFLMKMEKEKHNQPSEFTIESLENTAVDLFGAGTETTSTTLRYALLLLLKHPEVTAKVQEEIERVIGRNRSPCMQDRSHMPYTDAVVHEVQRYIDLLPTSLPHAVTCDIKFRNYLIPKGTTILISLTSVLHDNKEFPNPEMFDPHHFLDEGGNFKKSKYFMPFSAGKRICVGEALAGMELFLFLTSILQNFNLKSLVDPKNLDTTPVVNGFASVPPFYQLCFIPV
Cytochrome P450 2D6, sequence (P10635 whole entry): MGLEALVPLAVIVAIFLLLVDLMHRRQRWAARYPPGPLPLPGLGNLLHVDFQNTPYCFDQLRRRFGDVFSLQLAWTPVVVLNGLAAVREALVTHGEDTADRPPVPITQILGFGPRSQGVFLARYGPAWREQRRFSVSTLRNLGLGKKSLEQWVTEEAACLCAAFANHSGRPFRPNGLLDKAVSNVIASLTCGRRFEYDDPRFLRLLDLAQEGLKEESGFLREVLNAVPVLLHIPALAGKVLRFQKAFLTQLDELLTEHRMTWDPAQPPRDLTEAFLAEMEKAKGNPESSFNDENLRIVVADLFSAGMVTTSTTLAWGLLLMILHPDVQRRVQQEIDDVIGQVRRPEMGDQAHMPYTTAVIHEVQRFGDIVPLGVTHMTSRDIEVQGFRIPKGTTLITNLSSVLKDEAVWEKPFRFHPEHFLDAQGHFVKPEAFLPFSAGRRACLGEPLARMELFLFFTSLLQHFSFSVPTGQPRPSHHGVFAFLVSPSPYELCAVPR

In the case of `COc1cc(C(F)(F)F)cc(SC)c1C(=O)N[C@@]1(c2ccccc2)CCCN(C)C1`, the Papp in data set [1] amounted to 7.4 ×10⁻⁶ cm/s. The IC50 in data set [2] was 16 µM; in data set [3] it was above 50 µM. The pKa in data set [4] is 7.72. Besides, in data set [5], the inhibition entry was “Active”. The compound further showed an Activity in data set [6] of 60 ng/mL. Further, in data set [7], the EC50 worked out at 15 µM.
